# Compound activity deposited in PubChem BioAssay by several laboratories.
# T cruzi inh: blocks replication of Trypanosoma cruzi; AID 1885; T. cruzi beta-gal in NIH3T3, luminescence, 90 h; inhibition, % (test concentration not listed); 1.4% of 300,000 active;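 active means mean inhibition across valid replicates above about 55%, limit read from the data; inconclusive means mean below that limit but half or more replicates reach it; inactive means mean below it, under half of replicates reach it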;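 further: signal also drops with host cell toxicity which is not excluded here; 0% = plate median of DMSO wells and 100% = zero luminescence signal; higher percent means less beta-gal luminescence so fewer parasites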
#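 System: NIH/3T3 fibroblasts plus reporter T. cruzi. Medium: DMEM plus 2% FBS. Probe or stimulus: 5000 reporter trypomastigotes per well. Compound: single 50 nL compound addition per well in DMSO. Incubation: co-culture of at least 90 h after 3 h attachment. Detection: GalScreen β-gal luminescence, detergent lysis, 60 min. Evaluation: parasite load inhibition, %.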
# Calb FLC: affects C. albicans growth with fluconazole; C. albicans CaCi-2 + fluconazole, Alamar Blue growth, 48 h; growth inhibition, % (test concentration not listed); 0.57% of 300,000 active; AID 1979;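 active means growth inhibition above about 58% in most replicates, limit read from the data, passing the limit was not always enough; inconclusive means exactly half the replicates above a set limit; inactive means most replicates below a set limit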;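 further: all wells also contain fluconazole at 8 µg/ml as a sub-toxic cotreatment; 0% = median of DMSO wells and 100% = median of geldanamycin control wells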
# Beta cell apopt: beta cell apoptosis inhibition | protection from apoptosis, % (concentration not given with the values) | AID 435005 | INS-1E cytokine-induced death, ATP luminescence, 48 h; percent of positive-control rescue, neutral wells zero | 0.8% of 300,000 active;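 active means Every replicate reaches about 75%, or at least half do and their mean reaches it too, limit read from the data; inconclusive means At least half of replicates reach the limit but their mean does not; inactive means Under half of replicates reach the limit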;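 further: 0% = cytokine-treated negative control wells and 100% = positive control rescue; higher means more ATP so stronger rescue from cytokine killing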
# NALP3 yeast inh: inhibitors of NALP3 inflammasome in yeast; Yeast reconstituted NLRP3/ASC/caspase-1, beta-gal luminescence, 24 h; inhibition, % at 10 µM; 0.39% of 330,000 active;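 active means inhibition of 50% or more; inactive means inhibition below 50%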;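 further: plate controls were induced DMSO wells for no effect and uninduced yeast grown without galactose for full effect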
# CSC inhib: blocks cancer stem cells; cancer stem cell-like cells viability, luminescence; inhibition, % at 7.5 µM; 1.1% of 300,000 active; AID 2717; in the data active means inhibition above about 75%; inconclusive means no clear call, values can overlap the other calls; tested in HMLE shEcad cells
# Mdm2-MdmX inh: inhibitors of human Mdm2/MdmX interaction | O15151+Q00987 | SaOS-2 split-luciferase Mdm2/MdmX complementation, luminescence | inhibition, % at 8 µM | 3% of 330,000 active | AID 485346;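 active means inhibition of at least 50% at 8 µM in the primary screen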
# Target sequence (O15151 whole entry, looked up): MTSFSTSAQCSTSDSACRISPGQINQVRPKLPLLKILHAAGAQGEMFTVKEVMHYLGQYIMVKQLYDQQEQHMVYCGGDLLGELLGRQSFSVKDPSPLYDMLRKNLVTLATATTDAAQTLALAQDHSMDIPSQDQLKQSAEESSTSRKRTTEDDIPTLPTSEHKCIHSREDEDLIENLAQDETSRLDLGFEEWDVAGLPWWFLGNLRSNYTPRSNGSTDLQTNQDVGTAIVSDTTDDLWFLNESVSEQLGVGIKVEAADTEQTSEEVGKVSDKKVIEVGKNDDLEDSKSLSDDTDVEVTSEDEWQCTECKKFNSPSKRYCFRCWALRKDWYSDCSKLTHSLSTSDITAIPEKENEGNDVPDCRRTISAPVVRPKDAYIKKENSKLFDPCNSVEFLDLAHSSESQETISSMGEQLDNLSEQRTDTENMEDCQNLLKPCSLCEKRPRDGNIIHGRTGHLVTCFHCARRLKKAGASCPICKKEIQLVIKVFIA
# Target sequence (Q00987 whole entry, looked up): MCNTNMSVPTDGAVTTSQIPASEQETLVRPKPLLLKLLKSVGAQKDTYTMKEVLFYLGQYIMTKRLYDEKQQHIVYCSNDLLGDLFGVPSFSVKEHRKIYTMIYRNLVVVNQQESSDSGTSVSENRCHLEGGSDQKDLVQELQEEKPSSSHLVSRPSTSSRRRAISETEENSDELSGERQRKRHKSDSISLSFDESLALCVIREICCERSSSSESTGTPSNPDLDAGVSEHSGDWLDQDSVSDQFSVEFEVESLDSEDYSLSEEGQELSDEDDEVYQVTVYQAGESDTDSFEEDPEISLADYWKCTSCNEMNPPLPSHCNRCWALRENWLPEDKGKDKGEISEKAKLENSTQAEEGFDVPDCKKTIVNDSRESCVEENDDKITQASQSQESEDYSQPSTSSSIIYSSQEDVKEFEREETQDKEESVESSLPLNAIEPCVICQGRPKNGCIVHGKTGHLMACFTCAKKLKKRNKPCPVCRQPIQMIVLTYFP
# Mdm2 MdmX conf: confirmation of human Mdm2/MdmX interaction inhibitors. Mdm2-MdmX binding, luminescent assay. inhibition, % at 8 µM. shares compounds with Mdm2-MdmX inh. 55% of 10,000 active; in the data active means inhibition above about 40%
# FLuc counter: full-length luciferase inhibition in Mdm2/MdmX counter-screen | AID 504607 | SaOS-2 full-length luciferase counterscreen, luminescence | inhibition, % at 8 µM | shares compounds with Mdm2-MdmX inh | 77% of 6,200 active;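 active means mean inhibition at 8 µM reaching about 37%, which flags the compound as non-specific, limit read from the data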;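 further: p53-null SaOS-2 cells with luciferase driven by a doxycycline-inducible promoter; compound on cells about two nights before reading with doxycycline added after day one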
# * hit, by the source's call; ? = inconclusive; nt = no result shown. Most compounds without a hit are left out; they make up all but 5.3% or so of the library.
SMILES,T cruzi inh,Calb FLC,Beta cell apopt,NALP3 yeast inh,CSC inhib,Mdm2-MdmX inh,Mdm2 MdmX conf,FLuc counter
Fc1ccc(-n2nnnc2-c2cnc(-c3cccs3)nc2C(F)(F)F)cc1,9,-8,26,-18,22,56*,44*,59*
CCOc1ccc2nc(NC(=O)Nc3ccccc3)sc2c1,0,4,4,8,0,-141,nt,nt
O=C(Nc1nc(-c2ccc(Cl)s2)cs1)c1ccco1,40,-39,11,7,-9,-54,nt,nt
Cc1nc(Sc2cccn2C)c(C(F)(F)F)c(=O)[nH]1,-9,-19,-16,-1,-4,-2,nt,nt
O=C(Nc1cc(S(=O)(=O)Nc2ccc(Cl)cc2)ccc1N1CCCCC1)c1ccc(F)cc1Cl,35,17,9,12,77*,67*,21,nt
O=C(NNc1nc(-c2ccccc2)c2cc(Br)ccc2n1)c1ccc(S(=O)(=O)N2CCCCC2)cc1,5,-4,-7,24,10,35,nt,nt
CCOC(=O)c1ccc(NC(=O)c2nc[nH]c2C(=O)N[C@@H](Cc2ccccc2)C(=O)OC(C)(C)C)cc1,-12,6,18,0,2,62*,31,nt
Cc1csc2nc(O)c(C(=O)NCCCc3ccccc3)c(=O)n12,9,5,nt,45,-3,61*,70*,21
CCN(CC)CCCN(Cc1cc2ccc(C)c(C)c2[nH]c1=O)C(=O)NC1CCCCC1,14,-1,-14,13,4,61*,50*,74*
CCCCCn1c(=O)[nH]c2cc(C(=O)NC3CCN(Cc4ccccc4)CC3)ccc2c1=O,35,0,7,1,1,92*,29,nt
Cc1[nH]c2ccccc2c1C(=O)COC(=O)c1ccc2c(=O)n3c(nc2c1)CCC3,-2,26,0,26,2,59*,33,nt
CC(C)(C)OC(=O)[C@H](Cc1ccccc1)NC(=O)c1[nH]cnc1C(=O)Nc1cccc(Cl)c1,40,4,22,7,97*,70*,23,nt
COc1ccc(CCNC(=S)Nc2cccc3ccccc23)cc1,7,-10,9,12,15,64*,33,nt
O=c1c(Cc2ccc(F)cc2)c(O)ccn1Cc1ccc(Cl)cc1Cl,-10,3,3,24,6,22,nt,nt
N#CC(c1ccccc1)c1ccc2c(C(F)(F)F)cc(C(F)(F)F)nc2n1 (centres undefined),12,-4,93*,8,-6,68*,9,nt
Cc1cc(Br)ccc1NC(=O)c1sc2ncnc(N3CCN(c4ccccn4)CC3)c2c1C,10,4,18,17,1,59*,49*,59*
CC(=O)Nc1ccc(NC(=O)C2CCCN2S(=O)(=O)c2cccc3nsnc23)cc1 (centres undefined),-7,17,-12,10,1,7,nt,nt
COCCN(C(=O)Nc1ccccc1)C(C)c1cccnc1 (centres undefined),-1,0,nt,15,-16,2,nt,nt
CCN(CC)CCC(c1cc(OC)c(OC)c(OC)c1)c1c(OC)cc(OC)c2c(C)cc(=O)oc12 (centres undefined),34,-4,-3,0,18,28,nt,nt
CCOC(=O)c1[nH]c(C)c(C(=O)Nc2ccc(C)c(Cl)c2)c1C,-12,3,7,21,-8,35,nt,nt
COc1cccc(-c2nc(NCc3ccccc3)c3ccccc3n2)c1O,37,0,6,15,11,56*,16,nt
Cc1ccc(-n2c(Cl)c(Cl)[nH]c(=O)c2=O)cc1,2,-4,-4,0,-3,22,nt,nt
COc1ccc(N(C(=O)c2snc(C(N)=O)c2N)C(C(=O)NC2CCCC2)c2cccs2)cc1OC (centres undefined),8,-4,-2,-2,-10,-8,nt,nt
CCc1ccccc1NC(=O)C1CCCN(c2ncnc3onc(-c4ccc(F)cc4)c23)C1 (centres undefined),2,2,5,1,-21,14,nt,nt
COc1ccc2c(c1)C1(Nc3ccccc3-c3nc4ccccc4n31)C(=O)N2C (centres undefined),nt,-13,3,15,11,76*,81*,46*
SMILES,T cruzi inh,Calb FLC,Beta cell apopt,NALP3 yeast inh,CSC inhib,Mdm2-MdmX inh,Mdm2 MdmX conf,FLuc counter
Cc1noc(C)c1C(=O)Nc1nc(-c2cccs2)cs1,nt,nt,4,39,-3,-6,nt,nt
O=C1CC(N2CCC(c3nc4ccccc4o3)CC2)C(=O)N1 (centres undefined),4,-5,-1,11,6,9,nt,nt
CC(=O)c1c(C)n(-c2ccc(C)cc2C)c2ccc(O)cc12,2,27,-5,10,-16,37,nt,nt
C#CCOCCOCCOCCNc1nc(N2CCN(C(=O)CCCCCCCCCCNC(=O)[C@H](CO)n3cc(CCCSC)nn3)CC2)nc(N2CCN(C(=O)CCCCCCCCCCNC(=O)[C@H](CCCCN)n3cc(C[C@@H](C)CC)nn3)CC2)n1,55*,1,49,9,127*,100*,57*,27
COc1ccccc1NC(=S)N(Cc1cccnc1)Cc1ccco1,30,3,-3,4,-10,-16,nt,nt
CCOc1cc(S(=O)(=O)N2CC=C(c3ccc(F)cc3)CC2)c(OCC)cc1-n1cnnn1,35,?,31,-2,47,53*,53*,82*
Cc1ccc(N/C=C/C(=O)c2ccc(C)cc2)cc1,7,0,2,18,-1,-66,nt,nt
Cc1ccc2c(c1)c1ccc3c(c1n2C)C(=O)C=CC3=O,nt,nt,nt,37,nt,86*,71*,57*
Cc1ccc(NC(=O)Cn2nc(-c3ccccc3)nc2-c2ccccc2)c(C)c1,27,-2,9,18,-10,-25,nt,nt
Cc1cc(Cl)c2oc(C(=O)N(C)Cc3cc(C)[nH]n3)c(C)c2c1,8,3,-30,30,-9,-3,nt,nt
O=C(Nc1nnc(-c2ccccc2Cl)s1)c1ccccc1F,-14,5,0,0,0,86*,-8,nt
COc1ccc(CCNC(=O)c2c(C)noc2C)cc1,-14,-4,-2,18,-6,-21,nt,nt
COCCn1c(=O)[nH]c2cc(C(=O)N3CCN(c4ccc(Cl)cc4)CC3)ccc2c1=O,19,12,-7,9,nt,10,nt,nt
COc1cc2cc(C(=O)Nc3ccc4c(c3)OCCO4)[nH]c2cc1OC,-8,-4,1,10,20,65*,48*,71*
CCn1c(-c2ccc(C)cc2)nn(CC(=O)NCCc2ccccc2)c1=S,-112,3,127*,15,19,51*,55*,31
O=C(COc1ccc(-c2ccccc2)cc1)N1CCN(S(=O)(=O)Cc2ccccc2)CC1,29,-6,1,9,52,57*,59*,75*
Cc1ccccc1-c1cc(C(=O)Nc2nc3c(s2)CCCC3)c2ccccc2n1,?,5,10,16,6,62*,48*,35
CC(=C1C(=O)c2ccccc2C1=O)N1CCN(CCN=CC2=C(O)CC(C)(C)CC2=O)CC1,-9,25,-12,24,-20,26,nt,nt
COc1ccc(NC(=O)CSc2ccc(-c3ccccn3)nn2)cc1OC,-4,-22,-4,-19,-10,28,nt,nt
